In ChEMBL document CHEMBL2331538, “Identification of inhibitors against interaction between pro-inflammatory sPLA2-IIA protein and integrin αvβ3” (Bioorg Med Chem Lett, 2013):
Active and inactive are the calls of the source. No cut-off for these calls is given here.

Columns and labels:
[1] = molecular target: T1, Phospholipase A2, membrane associated (Homo sapiens) (UniProt P14555); assay: Inhibition of sPLA2-IIA (unknown origin)-integrin alphaVbeta3 interaction in human K562 cells pretreated for 30 mins to immobilized sPLA2 before adding cells by phosphatase assay relative to BSA; type: cell-based
T1 sequence (whole entry): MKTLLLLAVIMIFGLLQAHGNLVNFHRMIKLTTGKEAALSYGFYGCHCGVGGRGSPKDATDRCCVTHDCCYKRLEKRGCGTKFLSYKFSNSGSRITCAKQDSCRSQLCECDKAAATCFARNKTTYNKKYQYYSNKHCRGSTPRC
Summary of the method: (§1)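 Wells coated with sPLA2-IIA and blocked with BSA were preincubated with compound (10 to 500 μM) for 30 min. Integrin αvβ3-transfected K562 erythroleukemia cells were then added for 1 h at 37 °C, and bound cells were quantified by phosphatase assay. IC50 and maximum inhibition were derived from dose-response experiments.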

[2] = molecular target: T2, Phospholipase A2, membrane associated (Homo sapiens, UniProt P14555); assay: Inhibition of sPLA2-IIA (unknown origin)-integrin alphaVbeta3 interaction in human K562 cells pretreated for 30 mins to immobilized sPLA2 before adding cells by phosphatase assay; type: cell-based; summary of the method: as §1
T2 sequence (P14555 whole entry): T1 sequence (whole entry)

[3] = molecular target: T3, Disintegrin and metalloproteinase domain-containing protein 15 (Homo sapiens) (UniProt Q13444); assay: Inhibition of ADAM15 (unknown origin)-integrin alphaVbeta3 interaction in human K562 cells pretreated at 200 uM for 30 mins to immobilized sPLA2 before adding cells by phosphatase assay; type: cell-based
T3 sequence (whole entry): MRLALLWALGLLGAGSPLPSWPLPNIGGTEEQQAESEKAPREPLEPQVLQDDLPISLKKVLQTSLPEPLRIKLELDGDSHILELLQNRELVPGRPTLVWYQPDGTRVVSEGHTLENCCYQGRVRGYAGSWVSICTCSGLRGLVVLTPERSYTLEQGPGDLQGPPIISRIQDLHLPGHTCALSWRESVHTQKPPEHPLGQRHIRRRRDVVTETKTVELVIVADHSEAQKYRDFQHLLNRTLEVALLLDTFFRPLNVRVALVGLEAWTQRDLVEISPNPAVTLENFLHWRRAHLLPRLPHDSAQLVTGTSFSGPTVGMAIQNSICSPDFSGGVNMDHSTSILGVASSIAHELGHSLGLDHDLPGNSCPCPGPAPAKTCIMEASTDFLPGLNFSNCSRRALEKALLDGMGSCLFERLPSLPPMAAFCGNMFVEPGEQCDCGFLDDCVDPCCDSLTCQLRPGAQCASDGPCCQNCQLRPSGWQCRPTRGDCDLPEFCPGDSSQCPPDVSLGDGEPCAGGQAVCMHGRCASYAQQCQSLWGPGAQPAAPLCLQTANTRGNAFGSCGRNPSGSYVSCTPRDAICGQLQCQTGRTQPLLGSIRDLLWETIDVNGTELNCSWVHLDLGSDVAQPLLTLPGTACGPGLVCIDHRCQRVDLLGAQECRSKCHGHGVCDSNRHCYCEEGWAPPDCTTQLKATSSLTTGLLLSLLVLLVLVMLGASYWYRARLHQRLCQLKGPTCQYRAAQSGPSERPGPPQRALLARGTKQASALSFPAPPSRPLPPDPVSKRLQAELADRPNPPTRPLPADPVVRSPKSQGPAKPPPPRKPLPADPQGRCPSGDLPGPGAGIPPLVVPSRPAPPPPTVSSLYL
Summary of the method: (§2)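 Specificity adhesion assay using αvβ3-transfected K562 cells. Wells were coated with either ADAM15 or sPLA2-IIA and blocked with BSA. Compound was used at 200 μM. Adherent cells were quantified by phosphatase assay. Means ± S.E., n=3.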

[4] = molecular target: T1, Phospholipase A2, membrane associated (Homo sapiens); assay: Inhibition of sPLA2-IIA (unknown origin)-integrin alphaVbeta3 interaction in human K562 cells pretreated at 200 uM for 30 mins to immobilized sPLA2 before adding cells by phosphatase assay; type: cell-based; summary of the method: as §2
U-937 [5] = assay: Inhibition of sPLA2-IIA (unknown origin)-induced migration of human U937 cells after 20 hrs by chemotaxis assay
U-937 [6] = assay: Inhibition of sPLA2-IIA R47E/R100E mutant (unknown origin)-induced migration of human U937 cells after 20 hrs by chemotaxis assay; type: cell-based
[7] = molecular target: T1, Phospholipase A2, membrane associated (Homo sapiens); assay: Inhibition of sPLA2-IIA (unknown origin)-induced migration of human U937 cells after 20 hrs by chemotaxis assay; type: cell-based; conditions: U-937
Summary of the method: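 Modified Boyden chamber (Transwell) chemotaxis assay. The lower chamber held sPLA2-IIA (40 ng/ml) with compound (4 to 16 μM), and U937 monocytic cells were placed in the upper chamber for 20 h at 37 °C. Migrated cells were counted. Means ± SE, n=4.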

SMILES	Imax [1]	also measured
Cc1nc(NC(=O)c2ccccc2)sc1-c1cc(C(=O)N[C@@H](C)C(=O)N[C@@H](Cc2c[nH]c3ccccc23)C(=O)N[C@H](CC(=O)O)C(=O)O)[nH]n1	inactive	–
Cc1nc(NC(=O)c2ccccc2)sc1-c1cc(C(=O)NCC(=O)O)[nH]n1	98%	–
C[C@H](NC(=O)[C@@H](CCCNC(=N)N)NC(=O)[C@@H](CC(N)=O)NC(=O)[C@@H](CCCNC(=N)N)NC(=O)[C@@H](Cc1ccccc1)NC(=O)c1ccc2nn3c(c2c1)OCc1cc(Cl)ccc1-3)C(=O)N[C@@H](Cc1ccc(O)cc1)C(=O)O	71%	IC50 [2]: 85 µM
CC(C)[C@H](NC(=O)[C@@H]1CCCN1C(=O)[C@@H](CC(N)=O)NC(=O)[C@@H](CCCNC(=N)N)NC(=O)[C@H](CCCCN)NC(=O)[C@H](Cc1c[nH]c2ccccc12)NC(=O)c1csc(-c2ccccn2)n1)C(=O)O	< 30%	–
N=C(N)NCCC[C@@H](NC(=O)CN)C(=O)NCC(=O)N[C@H](CC(=O)O)C(=O)N[C@H](CC(=O)O)C(=O)N[C@H](CC(=O)O)C(=O)O	inactive	–
Cc1nc(NC(=O)c2ccccc2)sc1-c1cc(C(=O)NCC(=O)N[C@H](CCCNC(=N)N)C(=O)NCC(=O)O)[nH]n1	81%	–
Cc1nc(NC(=O)c2ccccc2)sc1-c1cc(C(=O)NCC(=O)N[C@H](CCCNC(=N)N)C(=O)NCC(=O)N[C@H](CC(=O)O)C(=O)N[C@H](CC(=O)O)C(=O)N[C@H](CC(=O)O)C(=O)O)[nH]n1	93%	inhibition [3]: inactive; inhibition [4]: Active; inhibition (U-937 [5]): inactive
Cc1nc(NC(=O)c2ccccc2)sc1-c1cc(C(=O)O)[nH]n1	inactive	–
C[C@H](NC(=O)[C@H](CCCCN)NC(=O)[C@H](Cc1ccc(O)cc1)NC(=O)[C@H](Cc1cnc[nH]1)NC(=O)c1cnccn1)C(=O)N[C@H](CC(N)=O)C(=O)N[C@H](C(=O)O)[C@@H](C)O	< 30%	–
Cc1nc(NC(=O)c2ccccc2)sc1-c1cc(C(=O)NCC(=O)N[C@H](CCCNC(=N)N)C(=O)NCC(=O)N[C@H](CC(=O)O)C(=O)N[C@H](CC(=O)O)C(=O)O)[nH]n1	inactive	–
CC[C@H](C)[C@H](NC(=O)[C@@H](CC(=O)O)NC(=O)[C@H](Cc1c[nH]c2ccccc12)NC(=O)[C@H](C)NC(=O)c1cc(-c2sc(NC(=O)c3ccccc3)nc2C)n[nH]1)C(=O)O	85%	inhibition (U-937 [6]): inactive; inhibition [7]: Dose-dependent effect; inhibition [3]: inactive; inhibition [4]: Active; IC50 [2]: 20 µM
Cc1nc(NC(=O)c2ccccc2)sc1-c1cc(C(=O)N[C@@H](C)C(=O)N[C@@H](Cc2c[nH]c3ccccc23)C(=O)O)[nH]n1	inactive	–
Cc1nc(NC(=O)c2ccccc2)sc1-c1cc(C(=O)NCC(=O)N[C@H](CCCN=C(N)N)C(=O)NCC(=O)N[C@H](CC(=O)O)C(=O)O)[nH]n1	–	IC50 [2]: 155 µM
CC(C)[C@H](NC(=O)CC1NC(=O)NC1=O)C(=O)N[C@H](CC(N)=O)C(=O)N[C@@H](Cc1c[nH]c2ccccc12)C(=O)N1CCC[C@H]1C(=O)N[C@@H](CCC(N)=O)C(=O)N[C@@H](CCC(N)=O)C(=O)O (stereo partly specified)	< 30%	–
Cc1nc(NC(=O)c2ccccc2)sc1-c1cc(C(=O)NCC(=O)N[C@H](CCCNC(=N)N)C(=O)O)[nH]n1	77%	–
Cc1nc(NC(=O)c2ccccc2)sc1-c1cc(C(=O)NCC(=O)N[C@H](CCCNC(=N)N)C(=O)NCC(=O)N[C@H](CC(=O)O)C(=O)O)[nH]n1	87%	–
Cc1nc(NC(=O)c2ccccc2)sc1-c1cc(C(=O)NCC(=O)N[C@H](CCCN=C(N)N)C(=O)NCC(=O)N[C@H](CC(=O)O)C(=O)N[C@H](CC(=O)O)C(=O)N[C@H](CC(=O)O)C(=O)O)[nH]n1	–	IC50 [2]: 71 µM
Cc1nc(NC(=O)c2ccccc2)sc1-c1cc(C(=O)NCC(=O)N[C@H](CCCN=C(N)N)C(=O)NCC(=O)O)[nH]n1	–	IC50 [2]: 217 µM
Cc1nc(NC(=O)c2ccccc2)sc1-c1cc(C(=O)N[C@@H](C)C(=O)O)[nH]n1	inactive	–
Cc1nc(NC(=O)c2ccccc2)sc1-c1cc(C(=O)NCC(=O)N[C@H](CCCN=C(N)N)C(=O)O)[nH]n1	–	IC50 [2]: 262 µM
CC[C@H](C)[C@H](NC(=O)[C@@H](CC(=O)O)NC(=O)[C@H](Cc1c[nH]c2ccccc12)NC(=O)[C@H](C)N)C(=O)O	inactive	–
N=C(N)NCCC[C@@H](NC(=O)c1csc(-c2ccccn2)n1)C(=O)N[C@@H](Cc1c[nH]c2ccccc12)C(=O)N[C@@H](CCC(=O)O)C(=O)N[C@H](Cc1ccccc1)C(=O)O	< 30%	–
